According to ChEMBL document CHEMBL2176963, “Design, synthesis, and biological evaluation of 3-(1H-1,2,3-triazol-1-yl)benzamide derivatives as Potent Pan Bcr-Abl inhibitors including the threonine(315)→isoleucine(315) mutant” (J Med Chem, 2012):
The source made the active and inactive calls. The calls are words filed in the database; no cut-off is given here.

Tests used:
cells = settings: Mus musculus, BaF3, 72 h
[1] = Antiproliferative activity against mouse BA/F3 cells expressing Bcr-Abl H396R mutant after 72 hrs by CCK-8 assay; settings: BaF3, 72 h
[2] = Antiproliferative activity against mouse BA/F3 cells expressing Bcr-Abl Y253F mutant after 72 hrs by CCK-8 assay; settings: BaF3, 72 h
[3] = Antiproliferative activity against mouse BA/F3 cells expressing Bcr-Abl Q252H mutant after 72 hrs by CCK-8 assay; settings: BaF3, 72 h
[4] = Antiproliferative activity against mouse BA/F3 cells expressing Bcr-Abl M244V mutant after 72 hrs by CCK-8 assay; settings: BaF3, 72 h
[5] = Antiproliferative activity against mouse BA/F3 cells expressing wild type Bcr-Abl after 72 hrs by CCK-8 assay; settings: BaF3, 72 h
[6] = Antiproliferative activity against mouse BA/F3 cells expressing Bcr-Abl F486S mutant after 72 hrs by CCK-8 assay; settings: BaF3, 72 h
[7] = Antiproliferative activity against mouse BA/F3 cells expressing Bcr-Abl M351T mutant after 72 hrs by CCK-8 assay; settings: BaF3, 72 h
[8] = Antiproliferative activity against mouse BA/F3 cells expressing Bcr-Abl Y253H mutant after 72 hrs by CCK-8 assay; settings: BaF3, 72 h
[9] = Antiproliferative activity against mouse BA/F3 cells expressing Bcr-Abl H396P mutant after 72 hrs by CCK-8 assay; settings: BaF3, 72 h
[10] = Antiproliferative activity against mouse BA/F3 cells expressing Bcr-Abl E255K mutant after 72 hrs by CCK-8 assay; settings: BaF3, 72 h
[11] = Antiproliferative activity against mouse BA/F3 cells expressing Bcr-Abl F359V mutant after 72 hrs by CCK-8 assay; settings: BaF3, 72 h
[12] = Antiproliferative activity against mouse BA/F3 cells expressing Bcr-Abl E255V mutant after 72 hrs by CCK-8 assay; settings: BaF3, 72 h
[13] = Antiproliferative activity against mouse BA/F3 cells expressing Bcr-Abl E355G mutant after 72 hrs by CCK-8 assay; settings: BaF3, 72 h
[14] = Antiproliferative activity against mouse BA/F3 cells expressing Bcr-Abl G250E mutant after 72 hrs by CCK-8 assay; settings: BaF3, 72 h
[15] = Antiproliferative activity against mouse BA/F3 cells after 72 hrs by CCK-8 assay; settings: BaF3, 72 h
K562 [16] = test: Induction of apoptosis in human K562 cells expressing wild type Bcr-Abl using annexin-V-FITC and 7-AAD staining by flow cytometer; format: functional, cell-based
BaF3 [17] = test: Effect on STAT5 protein level in mouse BA/F3 cells expressing Bcr-Abl T315I mutant by Western blot analysis; format: functional, cell-based
How it was run: (§1)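 K562 or Ba/F3 Bcr-Abl T315I cells were treated with graded concentrations, lysed in 1× SDS sample buffer, sonicated and boiled. Lysates were run on 8−12% SDS-PAGE and transferred to PVDF. Membranes were blocked in TBS with 0.1% Tween-20 and 5% nonfat milk, then probed with primary antibody and HRP-conjugated secondary. Blots shown represent three independent experiments.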

[18] = test system: Tyrosine-protein kinase ABL1 (Mus musculus), P00520 [T315I]; test: Inhibition of Bcr-Abl T315I mutant-mediated STAT5 phosphorylation in mouse BA/F3 cells by Western blot analysis; format: cell-based; settings: BaF3
How it was run: as §1

K562 [19] = test: Effect on CrkL protein level in human K562 cells expressing wild type Bcr-Abl by Western blot analysis; format: functional, cell-based
How it was run: as §1

K562 [20] = test: Antiproliferative activity against imatinib-resistant human K562 cells expressing Bcr-Abl Q252H mutant after 72 hrs by CCK-8 assay; settings: K562, 72 h
K562 [21] = test: Antiproliferative activity against human K562 cells expressing wild type Bcr-Abl after 72 hrs by CCK-8 assay; settings: K562, 72 h
K562 [22] = test: Effect on wild type Bcr-Abl protein level in human K562 cells by Western blot analysis; format: functional, cell-based
How it was run: as §1

K562 [23] = test: Effect on STAT5 protein level in human K562 cells expressing wild type Bcr-Abl by Western blot analysis; format: functional, cell-based
How it was run: as §1

[24] = Antiproliferative activity against human KU812 cells expressing wild type Bcr-Abl after 72 hrs by CCK-8 assay; settings: KU812, 72 h
[25] = test system: Tyrosine-protein kinase ABL1 (Mus musculus), P00520 [T315I]; test: Inhibition of Bcr-Abl T315I mutant phosphorylation in mouse BA/F3 cells by Western blot analysis; format: cell-based; settings: BaF3
How it was run: as §1

BaF3 [26] = test: Effect on CrkL protein level in mouse BA/F3 cells expressing Bcr-Abl T315I mutant by Western blot analysis; format: functional, cell-based
How it was run: as §1

[27] = test system: Tyrosine-protein kinase ABL1 (Mus musculus), P00520 [T315I]; test: Inhibition of Bcr-Abl T315I mutant-mediated CrkL phosphorylation in mouse BA/F3 cells by Western blot analysis; format: cell-based; settings: BaF3
How it was run: as §1

BaF3 [28] = test: Induction of apoptosis in mouse BA/F3 cells expressing Bcr-Abl T315I mutant using annexin-V-FITC and 7-AAD staining by flow cytometer; format: functional, cell-based
BaF3 [29] = test: Effect on Bcr-Abl T315I mutant protein level in mouse BA/F3 cells by Western blot analysis; format: functional, cell-based
How it was run: as §1

[30] = Cell cycle arrest in mouse BA/F3 cells expressing Bcr-Abl T315I mutant assessed as accumulation at G0/G1 phase using propidium iodide staining by FACS analysis; format: functional, cell-based; settings: BaF3
K562 [31] = test: Cell cycle arrest in human K562 cells expressing wild type Bcr-Abl assessed as accumulation at G0/G1 phase using propidium iodide staining by FACS analysis; format: functional, cell-based

Tyrosine-protein kinase ABL1 (Mus musculus), P00520 [T315I], sequence (P00520 whole entry T315I): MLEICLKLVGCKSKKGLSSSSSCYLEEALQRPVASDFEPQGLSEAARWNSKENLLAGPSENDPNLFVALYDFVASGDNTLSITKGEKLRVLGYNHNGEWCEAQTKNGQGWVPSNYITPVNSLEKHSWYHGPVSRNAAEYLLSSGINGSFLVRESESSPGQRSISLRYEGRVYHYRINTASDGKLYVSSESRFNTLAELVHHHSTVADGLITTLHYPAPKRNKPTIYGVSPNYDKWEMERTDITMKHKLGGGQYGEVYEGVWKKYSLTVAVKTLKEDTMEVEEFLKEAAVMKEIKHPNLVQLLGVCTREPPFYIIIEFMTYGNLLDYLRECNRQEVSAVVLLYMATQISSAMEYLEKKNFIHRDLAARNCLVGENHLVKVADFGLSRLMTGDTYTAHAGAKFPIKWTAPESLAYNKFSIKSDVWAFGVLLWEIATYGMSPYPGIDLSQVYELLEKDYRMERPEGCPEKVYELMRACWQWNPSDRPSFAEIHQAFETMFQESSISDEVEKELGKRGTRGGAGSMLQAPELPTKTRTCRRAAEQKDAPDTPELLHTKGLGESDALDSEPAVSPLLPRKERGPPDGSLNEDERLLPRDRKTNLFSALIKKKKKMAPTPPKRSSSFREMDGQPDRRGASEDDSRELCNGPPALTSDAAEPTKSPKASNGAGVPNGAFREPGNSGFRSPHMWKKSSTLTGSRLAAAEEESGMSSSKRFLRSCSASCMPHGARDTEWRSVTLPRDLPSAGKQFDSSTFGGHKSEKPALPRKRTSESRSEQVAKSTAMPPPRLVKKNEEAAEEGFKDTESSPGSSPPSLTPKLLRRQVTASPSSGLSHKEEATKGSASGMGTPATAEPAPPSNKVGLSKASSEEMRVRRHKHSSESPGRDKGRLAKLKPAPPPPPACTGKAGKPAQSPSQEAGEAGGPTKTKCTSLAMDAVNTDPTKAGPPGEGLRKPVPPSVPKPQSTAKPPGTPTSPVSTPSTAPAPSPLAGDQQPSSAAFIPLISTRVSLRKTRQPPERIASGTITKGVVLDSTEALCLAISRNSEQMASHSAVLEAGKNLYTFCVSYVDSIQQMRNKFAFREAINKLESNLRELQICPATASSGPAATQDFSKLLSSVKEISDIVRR

Row | SMILES | IC50 (cells) [nM] | IC50 [1] [nM] | IC50 [2] [nM] | IC50 [3] [nM] | IC50 [4] [nM] | IC50 [5] [nM] | IC50 [6] [nM] | IC50 [7] [nM] | IC50 [8] [nM] | IC50 [9] [nM] | IC50 [10] [nM] | IC50 [11] [nM] | IC50 [12] [nM] | IC50 [13] [nM] | IC50 [14] [nM] | IC50 [15] [nM] | IC50 (K562 [20]) [nM] | IC50 (K562 [21]) [nM] | IC50 [24] [nM] | also measured
1 | Cc1cn(-c2cc(NC(=O)c3ccc(C)c(Nc4nccc(-c5cccnc5)n4)c3)cc(C(F)(F)F)c2)cn1 [NILOTINIB] | 775 | 87.2 | 60.7 | 150 | 1.54 | 65.2 | 21 | 10.3 | 314 | 6.34 | 292 | 159 | 473 | 8.38 | 38.6 | 40800 |  |  |  | 
2 | Cc1ccc(NC(=O)c2ccc(CN3CCN(C)CC3)cc2)cc1Nc1nccc(-c2cccnc2)n1 [IMATINIB] | 3000 | 2380 | 1440 | 3760 | 129 | 1830 | 2550 | 424 | 17100 | 110 | 2950 | 960 | 8620 | 362 | 1860 | 18500 |  |  |  | 
3 | Cc1ccc(C(=O)Nc2ccc(CN3CCN(C)CC3)c(C(F)(F)F)c2)cc1-n1cc(-c2cnc3[nH]ncc3c2)nn1 | 13.9 | 3.73 | 0.35 | 5.49 | 0.12 | 2.44 | 1.43 | 0.4 | 1.61 | 0.28 | 3.1 | 1.44 | 2.96 | 0.37 | 1.67 | 416 | 5.46 | 0.4 | 0.11 | Activity (K562 [16]): Active; Activity (BaF3 [17]): inactive; inhibition [18]: Active; Activity (K562 [19]): inactive; Activity (K562 [22]): inactive; Activity (K562 [23]): inactive; inhibition [25]: Dose-dependent effect; Activity (BaF3 [26]): inactive; inhibition [27]: Active; Activity (BaF3 [28]): Active; Activity (BaF3 [29]): inactive; Activity [30]: Active; Activity (K562 [31]): Active
4 | CN1CCN(Cc2ccc(NC(=O)c3ccc(Cl)c(-n4cc(-c5cnc6[nH]ncc6c5)nn4)c3)cc2C(F)(F)F)CC1 | 11.9 | 5.4 | 0.52 | 7.55 | 0.61 | 2.49 | 4.17 | 0.45 | 2.97 | 0.3 | 2.75 | 2.31 | 3.41 | 0.3 | 1.97 | 372 | 3.91 | 0.43 | 0.08 | Activity (K562 [16]): Active; Activity (BaF3 [17]): inactive; inhibition [18]: Active; Activity (K562 [19]): inactive; Activity (K562 [22]): inactive; Activity (K562 [23]): inactive; inhibition [25]: Dose-dependent effect; Activity (BaF3 [26]): inactive; inhibition [27]: Active; Activity (BaF3 [28]): Active; Activity (BaF3 [29]): inactive; Activity [30]: Active; Activity (K562 [31]): Active
5 | Cc1ccc(C(=O)Nc2ccc(CN3CCCN(C)CC3)c(C(F)(F)F)c2)cc1-n1cc(-c2cnc3[nH]ncc3c2)nn1 | 294 |  |  |  |  | 4.02 |  |  |  |  |  |  |  |  |  |  | 8.45 | 0.8 | 0.38 | 
6 | Cc1ccc(C(=O)Nc2ccc(CN3CCN(C)CC3)c(C(F)(F)F)c2)cc1-n1cc(-c2ccc3[nH]ncc3c2)nn1 | 754 |  |  |  |  | 56.2 |  |  |  |  |  |  |  |  |  |  | 109 | 12.4 | 12.2 | 
7 | Cc1ccc(Nc2ncc3c(n2)N(C)C(=O)N(c2cc(NC(=O)c4cccc(C(F)(F)F)c4)ccc2C)C3)cn1 | 6.18 |  |  |  |  | 3.15 |  |  |  |  |  |  |  |  |  |  | 2.6 | 0.44 | 0.08 | 
8 | Cc1nc(Nc2ncc(C(=O)Nc3c(C)cccc3Cl)s2)cc(N2CCN(CCO)CC2)n1 [DASATINIB] | 1710 | 1.72 | 0.58 | 6.55 | 0.12 | 4.5 | 1.71 | 0.83 | 1.29 | 0.31 | 5.72 | 1.94 | 1.91 | 0.58 | 0.51 | 6590 |  |  |  | 
9 | Cc1ccc(C(=O)Nc2ccc(CN3CCCCC3)c(C(F)(F)F)c2)cc1-n1cc(-c2cnc3[nH]ncc3c2)nn1 | 3510 |  |  |  |  | 5.39 |  |  |  |  |  |  |  |  |  |  | 31.1 | 3.22 | 0.47 | 
10 | Cc1ccc(C(=O)Nc2ccc(CN3CC[C@H](N(C)C)C3)c(C(F)(F)F)c2)cc1-n1cc(-c2cnc3[nH]ncc3c2)nn1 | 91.7 |  |  |  |  | 3.01 |  |  |  |  |  |  |  |  |  |  | 2.24 | 0.32 | 0.68 | 
